The source made the active and inactive calls.
What was measured:
Mus musculus [1] = assay: Toxicity in CD-1 mouse assessed as changes in normal pain threshold at 3 to 10 mg/kg, po measured up to 60 mins by hot plate test; type: organism-based; conditions: in vivo, 1 h
Heart = assay: Cardiotoxicity in Langendorff-perfused Sprague-Dawley rat heart assessed as time duration of action potential at 1 uM by ECG analysis (reference value: 75.65 +/- 0.87 milliseconds); type: toxicity, tissue-based
Mus musculus [2] = assay: Toxicity in CD-1 mouse assessed as 2-AG level in spinal cord at 0.3 mg/kg, ip by LC-MS analysis (reference value: 6.4 +/- 0.4 pmol/g); type: organism-based; conditions: in vivo
Procedure, shortened: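 Male CD-1 mice received 0.3 mg/kg i.p. in 0.5% DMSO/saline, with formalin (1.25%, 30 µL) injected into the dorsal hind paw. Paw skin or spinal cord was taken at 5 min post-dose. Tissue was homogenized in CHCl3/MeOH/50 mM Tris-HCl (2:1:1) containing d5-2-AG, extracted with chloroform and analysed by LC-MS. n = 4; ANOVA with Bonferroni test.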

Mus musculus [3] = assay: Change in cumulative score in myelin oligodendrocyte glycoprotein (35 to 55)-induced C57BL/6J mouse experimental autoimmune encephalomyelitis model of multiple sclerosis at 3 mg/kg, ip dosed on day 6 postimmunization up to 21 day postimmunization measured from day 8 postimmunization; type: functional, organism-based
Procedure, shortened: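 Female C57BL/6J mice immunized with MOG35-55 peptide. Given 3 mg/kg i.p. daily from day 6 post-immunization to the acute stage (21 ± 1 d.p.i.). Clinical score recorded daily and as a cumulative score; n = 7–9 per group.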

Row | Structure (SMILES) | Activity (Mus musculus [1]) | Time (Heart) | Activity (Mus musculus [2]) | Activity (Mus musculus [3])
1 | O=C1[C@H](c2ccc(F)cc2)[C@@H](c2ccc3c(c2)OCO3)N1C1CCN(C(=O)n2cncn2)CC1 (racemic) [listing 1 of 2 here] | Non-toxic | 76.02 ms | 9.7 pmol/g | –
2 | O=C1[C@H](c2ccc(F)cc2)[C@@H](c2ccc3c(c2)OCO3)N1C1CCN(C(=O)n2cncn2)CC1 (racemic) [listing 2 of 2 here] | – | – | – | Active

— ChEMBL document CHEMBL3785023, “Development and Pharmacological Characterization of Selective Blockers of 2-Arachidonoyl Glycerol Degradation with Efficacy in Rodent Models of Multiple Sclerosis and Pain” (J Med Chem, 2016)
